In brackets after ≈: the same amount, converted by molar mass. Entries after “also recorded” stand apart in the source; their conditions may differ.
Assays:
P. falciparum (D6) = assay: in vitro antimalarial activity, plasmodial LDH; assay type: cell-based, Plasmodium falciparum; conditions: Plasmodium falciparum, D6, 72 h, read-out: P. falciparum (D6) IC50
P. falciparum (W2) = assay: in vitro antimalarial activity, plasmodial LDH; assay type: cell-based, Plasmodium falciparum; conditions: for IC50: Plasmodium falciparum, W2, 72 h, read-out: P. falciparum (W2) IC50, CQ-resistant W2 strain, 72 h
Procedure, shortened: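 P. falciparum-infected erythrocytes (2% parasitemia, 2% hematocrit) in RPMI 1640 with 10% human serum and 60 μg/mL amikacin. Exposed to test compound dilutions for 72 h at 37 °C under 90% N2/5% O2/5% CO2. LDH measured with Malstat reagent (30 min, room temperature), then NBT/PES for 1 h in the dark, stopped with 5% acetic acid, read at 650 nm. IC50 from dose-response curves.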

[1] = test system: SK-MEL, KB, BT-549, SK-OV-3, VERO and LLC-PK1 cells; assay: cytotoxicity, neutral red uptake assay; assay type: cell-based, mammalian; conditions: highest test concentration 4760 ng/mL
Procedure, shortened: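 Cells seeded at 25 000/well and allowed 24 h to reach confluence. Test compound was then added and incubated 48 h. Viable cells were counted by a modified neutral red uptake method. The panel was four human cancer lines and two noncancerous mammalian kidney lines. Doxorubicin served as positive control and DMSO as negative control.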

[2] = test system: P. berghei (sensitive strain); assay: blood-schizontocidal activity against P. berghei infection in mice; assay type: in vivo, Plasmodium berghei; conditions: Swiss mice
Procedure, shortened: (§1)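 Swiss mice of either sex (about 15–20 g, same age), six per group, inoculated intraperitoneally on day 0 with 1 × 10^7 infected erythrocytes from a donor mouse. Oral test compound at 100, 50, 25 or 10 mg/kg, CQ diphosphate (10 mg/kg/day × 4) or vehicle started 4 h later, on D0 to D+3. Giemsa tail-blood smears on D+4 and D+7. Curative: parasites eliminated, no relapse, all mice surviving to D+60.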

[3] = test system: multidrug-resistant P. yoelii nigeriensis; assay: blood-schizontocidal activity against P. yoelii nigeriensis infection in mice; assay type: in vivo, Plasmodium yoelii nigeriensis; conditions: Swiss mice
Procedure, shortened: as §1

[4] = test system: L. donovani promastigotes; assay: in vitro antileishmanial activity, alamarBlue assay; assay type: cell-based, Leishmania donovani; conditions: Leishmania donovani, 48 h; for IC50: read-out: L. donovani IC50, promastigotes, 48 h; for IC90: read-out: L. donovani IC90, promastigotes, 48 h
C. albicans ATCC90028 = assay: in vitro antifungal activity; assay type: cell-based, Candida albicans; conditions: Candida albicans; for IC50: ATCC90028, read-out: C. albicans IC50; for MFC: ATCC90028, read-out: C. albicans MFC; for MIC: ATCC90028, read-out: C. albicans MIC
Procedure, shortened: (§2)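 Modified NCCLS broth method in Sabouraud dextrose. Inoculum set by OD630 to 1.5 × 10^3 CFU/mL. Test compound serially diluted in 20% DMSO/saline, duplicate wells, up to 20 μg/mL. Incubated 70–74 h at 35 °C; 530 nm read before and after. IC50 is 50% growth inhibition; MIC is no detectable growth. MFC from clear wells subcultured on agar. Amphotericin B control.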

C. neoformans ATCC90113 = assay: in vitro antifungal activity; assay type: cell-based, Cryptococcus neoformans; conditions: Cryptococcus neoformans; for IC50: ATCC90113, read-out: C. neoformans IC50; for MFC: ATCC90113, read-out: C. neoformans MFC; for MIC: ATCC90113, read-out: C. neoformans MIC
Procedure, shortened: as §2

A. fumigatus ATCC 90906 = assay: in vitro antifungal activity; assay type: cell-based, Aspergillus fumigatus; conditions: Aspergillus fumigatus; for IC50: ATCC90906, read-out: A. fumigatus IC50; for MFC: ATCC90906, read-out: A. fumigatus MFC; for MIC: ATCC90906, read-out: A. fumigatus MIC
Procedure, shortened: as §2

SA (ATCC29213) = assay: in vitro antibacterial activity; assay type: cell-based; conditions: Staphylococcus aureus; for IC50: ATCC29213, read-out: IC50 (concentration that affords 50% growth inhibition), SA; for MBC: ATCC29213, read-out: MBC (minimum bactericidal concentration), SA; for MIC: ATCC29213, read-out: MIC, SA
Procedure, shortened: (§3)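 Test compound serially diluted in 20% DMSO/saline and plated in duplicate, up to 20 μg/mL. Inoculum in cation-adjusted Mueller–Hinton broth, pH 7.3, set by OD630 to 5 × 10^5 CFU/mL. Incubated 16–20 h at 35 °C; 530 nm read before and after. IC50 is 50% growth inhibition; MIC is no detectable growth. MBC from clear wells subcultured on agar. Ciprofloxacin control.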

MRSA (ATCC33591) = assay: in vitro antibacterial activity; assay type: cell-based, methicillin-resistant Staphylococcus aureus; conditions: Staphylococcus aureus, ATCC33591|MRSA, read-out: MIC, MRSA
Procedure, shortened: as §3

[5] = test system: M. intracellulare (ATCC23068); assay: in vitro antibacterial activity, modified alamarBlue procedure; assay type: cell-based, Mycobacterium intracellulare; conditions: Mycobacterium intracellulare; for IC50: ATCC23068, read-out: IC50 (concentration that affords 50% growth inhibition), M. intracellulare; for MBC: ATCC23068, read-out: MBC (minimum bactericidal concentration), M. intracellulare; for MIC: ATCC23068, read-out: MIC, M. intracellulare
Procedure, shortened: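 Modified alamarBlue microplate method. Test compound serially diluted in 20% DMSO/saline, duplicate wells, up to 20 μg/mL. Inoculum 2.0 × 10^6 CFU/mL in Middlebrook 7H9 with OADC, pH 7.3, containing 5% alamarBlue. Incubated 70–74 h at 37 °C, 10% CO2; fluorescence 544ex/590em read before and after. MIC: no blue-to-pink change. MBC by subculturing blue wells on agar. Ciprofloxacin control.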

Structure (SMILES)	IC50 (P. falciparum (D6))	IC50 (P. falciparum (W2))	cytotoxicity CTX [1]	P. berghei blood-schizontocidal activity (mice cured/treated) ([2]; 10 mg/kg/day × 4, oral)	P. berghei blood-schizontocidal activity (mice cured/treated) ([2]; 25 mg/kg/day × 4, oral)	P. berghei blood-schizontocidal activity (mice cured/treated) ([2]; 50 mg/kg/day × 4, oral)	P. berghei blood-schizontocidal activity (mice cured/treated) ([2]; 100 mg/kg/day × 4, oral)	P. yoelii nigeriensis blood-schizontocidal activity (mice cured/treated) ([3]; 25 mg/kg/day × 4, oral)	P. yoelii nigeriensis blood-schizontocidal activity (mice cured/treated) ([3]; 50 mg/kg/day × 4, oral)	P. yoelii nigeriensis blood-schizontocidal activity (mice cured/treated) ([3]; 100 mg/kg/day × 4, oral)	IC50 [4]	IC90 [4]	IC50 (C. albicans ATCC90028)	MFC (C. albicans ATCC90028)	MIC (C. albicans ATCC90028)	IC50 (C. neoformans ATCC90113)	MFC (C. neoformans ATCC90113)	MIC (C. neoformans ATCC90113)	IC50 (A. fumigatus ATCC 90906)	MFC (A. fumigatus ATCC 90906)	further results
CCCCCOc1c(OC)cc(NC(C)CCCN)c2nc(C(C)(C)C)ccc12 (stereo not drawn) [compound 46, N^4-(2-tert-Butyl-6-methoxy-5-(pentyloxy)quinolin-8-yl)pentane-1,4-diamine]	0.02 µg/mL (≈ 0.0498 µM)	0.022 µg/mL (≈ 0.0548 µM)	NC (NC, not cytotoxic up to 4760 ng/mL (4.76 μg/mL))	active (4/6)	curative (6/6)	curative (6/6)	curative (6/6)	active (4/6)	curative (6/6)	cured 100% mice; also recorded: curative (6/6)	32 µg/mL (≈ 79.7 µM)	> 40 µg/mL	> 20 µg/mL	> 20 µg/mL	> 20 µg/mL	> 20 µg/mL	> 20 µg/mL	> 20 µg/mL	> 20 µg/mL	> 20 µg/mL	MIC (A. fumigatus ATCC 90906): > 20 µg/mL; IC50 (SA (ATCC29213)): 9.04 µg/mL (≈ 22.5 µM); MBC (SA (ATCC29213)): > 20 µg/mL; MIC (SA (ATCC29213)): > 20 µg/mL; MIC (MRSA (ATCC33591)): > 20 µg/mL; IC50 [5]: > 20 µg/mL; MBC [5]: > 20 µg/mL; MIC [5]: > 20 µg/mL
CCCCCCOc1c(OC)cc(NC(C)CCCN)c2nc(C(C)(C)C)ccc12 (stereo not drawn) [compound 47, N^4-(2-tert-Butyl-5-(hexyloxy)-6-methoxyquinolin-8-yl)pentane-1,4-diamine]	0.042 µg/mL (≈ 0.101 µM)	0.042 µg/mL (≈ 0.101 µM)	NC (NC, not cytotoxic up to 4760 ng/mL (4.76 μg/mL))	active (5/6)	curative (6/6)	curative (6/6)	curative (6/6)	inactive (0/6)	cured 100% mice; also recorded: curative (6/6)	curative (6/6)	4.6 µg/mL (≈ 11.1 µM)	> 40 µg/mL	15.4 µg/mL (≈ 37.2 µM)	20 µg/mL (≈ 48.1 µM)	20 µg/mL (≈ 48.1 µM)	2.97 µg/mL (≈ 7.15 µM)	5 µg/mL (≈ 12 µM)	5 µg/mL (≈ 12 µM)	> 20 µg/mL	> 20 µg/mL	P. falciparum (W2) IC50 (P. falciparum (W2); CQ-resistant W2 strain, 72 h): 0.04 µg/mL; MIC (A. fumigatus ATCC 90906): > 20 µg/mL; IC50 (SA (ATCC29213)): 2.77 µg/mL (≈ 6.66 µM); MBC (SA (ATCC29213)): 5 µg/mL (≈ 12 µM); MIC (SA (ATCC29213)): 5 µg/mL (≈ 12 µM); MIC (MRSA (ATCC33591)): 5 µg/mL (≈ 12 µM); IC50 [5]: 6.3 µg/mL (≈ 15.2 µM); MBC [5]: 10 µg/mL (≈ 24.1 µM); MIC [5]: 10 µg/mL (≈ 24.1 µM)
